# Reference: PubChem BioAssay AID651787 (The Scripps Research Institute Molecular Screening Center, 2012)
# In all, about 2,400 compounds went through this assay and about 1,200 (50%) were called active. So high a share suggests a set chosen from earlier hits. The list is a sample of the results. A number with no mark means an inactive call.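 Rule for the calls: active = activation above the run cutoff, the mean activation over all tested wells plus 3 SD (cut at about 12% in these data); inactive = the rest.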
# Assay: nonselective calcium mobilization agonists, CHO-Ga16 cells, counter-screen for hTAAR1 agonist project, cell-based, fluorescence, CHO-Ga16 parental line (AID 651787);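 note: 0% = DMSO wells and 100% = maximal ATP response on the peak over basal ratio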
# Conditions: Fluo-8 calcium fluorescence, at 3 µM, stronger effect = higher value, normalized to maximal ATP response, DMSO zero
# How it was run: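 Test system: Parental CHO cells stably overexpressing Gα16, lacking hTAAR1 | Input: 750 cells in each well | Compound dosing: One dose of 3 µM (nominal) | Timing: 17-24 h seeding, dye 75 min 37 °C, 30 min RT | Measured by: Fluo-8 calcium-dye fluorescence | Read-out basis: % activation from peak-to-basal fluorescence ratio, DMSO to ATP scale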
row,SMILES,activation
1,Clc1ccc2nc3c(c(-c4ccccc4)c2c1)CNCC3,3.65%
2,CCC(=NCCc1ccccc1)c1c(O)n(C2CCCCC2)c(=O)[nH]c1=O,4.36%
3,CCCCC(=O)N/N=C/c1c(O)n(CC)c(=S)n(CC)c1=O,90.1% (active)
4,Cc1cccc(N2C(=O)NC(=O)/C(=C\c3cnn(-c4ccccc4)c3)C2=O)c1,25.1% (active)
5,c1ccc(CCNC2CCCCCC2)cc1,0.13%
6,O=C1NC(=O)N(Cc2ccco2)C(=O)/C1=C\c1ccc(-c2ccc(F)cc2)o1,21.1% (active)
7,NCC(O)c1ccc(O)cc1 (centres undefined),1.74%
8,COc1ccc(Br)cc1CNCCc1cccc(Cl)c1,17.7% (active)
9,CC(Cc1ccccc1)NC=O (centres undefined),6.88%
